Key:
Assay type in all cases: functional
[1] = system: Mus musculus; experiment: Analgesic activity against phenylquinone-induced in Swiss mouse assessed as effect on writhings at 50 mg/kg, po after 20 mins
In short: (§1)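 Female Swiss mice (15–20 g) screened the day before by intraperitoneal 0.2 cm³ of 0.02% aqueous phenylquinone, with writhes counted over 20 min. Mice with more than 10 writhes were used next day in groups of five. They were given the oral dose (25, 50 or 100 mg/kg) 15 min before the phenylquinone challenge, and writhing was recorded.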

[2] = system: Rattus norvegicus; experiment: Antiinflammatory activity against carrageenan-induced paw oedema in Albino rat at 50 mg/kg, po after 3 hrs
In short: (§2)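 Oral dosing. Paw volume was read by plethysmometer immediately after and 3 h after the irritant injection, and the volume difference was taken as oedema. Percent inhibition of oedema was calculated for treated groups against the control group, with a standard-drug group included.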

[3] = system: Mus musculus; experiment: Analgesic activity against phenylquinone-induced in Swiss mouse assessed as effect on writhings at 100 mg/kg, po after 20 mins; in short: as §1
[4] = system: Rattus norvegicus; experiment: Antiinflammatory activity against carrageenan-induced paw oedema in Albino rat at 100 mg/kg, po after 3 hrs; in short: as §2
[5] = system: Mus musculus; experiment: Analgesic activity against phenylquinone-induced in Swiss mouse assessed as effect on writhings at 25 mg/kg, po after 20 mins; in short: as §1
[6] = system: Mus musculus; experiment: Analgesic activity against phenylquinone-induced in Swiss mouse assessed as effect on writhings at 75 mg/kg, po after 20 mins

SMILES | Activity [1] [%] | Activity [2] [%] | Activity [3] [%] | Activity [4] [%] | Activity [5] [%] | Activity [6] [%]
CC1=CC(C)(C)NC(=S)N1CCCn1ccnc1 | 40 | 32.5 |  |  |  | 
CC(C)Cc1ccc(C(C)C(=O)O)cc1 (stereo not given) [IBUPROFEN] | 50 |  | 75 | 66.8 |  | 
CC1=CC(C)(C)NC(=S)N1c1ccccc1C#N | 0 |  | 25 | 0 |  | 
CC1(C)CC(C)(O)N(CCc2c[nH]cn2)C(=S)N1 (stereo not given) | 25 |  | 100 | 65 | 12.5 | 50
CC1CC(O)N(CCCN2CCCC2=O)C(=S)N1 (stereo not given) | 50 | 36.3 |  |  |  | 
CC1CC(O)N(CCCN2CCN(CCCN3C(=S)NC(C)CC3O)CC2)C(=S)N1 (stereo not given) | 40 | 38.6 |  |  |  | 
CC1(C)CC(C)(O)N(Cc2ccco2)C(=S)N1 (stereo not given) | 15 | 10.3 |  |  |  | 
CC1=CC(C)(C)NC(=S)N1CCCC1OCC2(CO1)COC(CCCN1C(=S)NC(C)(C)C=C1C)OC2 (stereo not given) | 25 |  | 75 | 31.8 |  | 
CC1(C)CC(C)(O)N(CCCn2ccnc2)C(=S)N1 (stereo not given) | 25 |  | 50 | 35 |  | 
CC1=CC(C)(C)NC(=S)N1c1n[nH]c(N2C(=S)NC(C)(C)C=C2C)n1 |  |  | 0 | 0 |  | 
CC1(C)CC(C)(O)N(CCCN2CCCC2=O)C(=S)N1 (stereo not given) |  |  | 34 | 40.3 |  | 
CC1CC(O)N(CCCC2OCC3(CO2)COC(CCCN2C(=S)NC(C)CC2O)OC3)C(=S)N1 (stereo not given) |  |  | 0 | 0 |  | 
CC1(C)CC(C)(O)N(CCCN2CCN(CCCN3C(=S)NC(C)(C)CC3(C)O)CC2)C(=S)N1 (stereo not given) | 10 | 31.6 |  |  |  | 
CC1=CC(C)(C)NC(=S)N1Cc1ccco1 | 8.5 | 15.1 |  |  |  | 

Source: ChEMBL document CHEMBL1147924, “One pot synthesis of pyrimidine and bispyrimidine derivatives and their evaluation for anti-inflammatory and analgesic activities” (2007)
